Laboratory results as given in ChEMBL document CHEMBL1141444, “Sorbifolivaltrates A-D, diene valepotriates from Valeriana sorbifolia(1)” (J Nat Prod, 2007).

Test: Cytotoxicity against human PC3M cells by MTT assay
Assay type: functional, cell-based
Details: PC-3M
How it was run: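 Human metastatic prostate PC-3M cells seeded at 2000/well, recovered overnight; serial drug dilutions in medium added in quadruplicate, DMSO as negative and doxorubicin as positive control. Incubated about 40 h at 37 °C, 5% CO2, then MTT 0.4 mg/mL for 4 h; medium removed, DMSO added, absorbance read at 650 nm. Percent inhibition plotted to derive IC50.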
With `CC(=O)OCC1=CO[C@@H](OC(=O)C=C(C)C)[C@H]2C1=C[C@H](OC(=O)CC(C)C)[C@]2(O)COC(=O)CC(C)C` the IC50 was 8.9 µM.
With `CC(C)=CC(=O)O[C@@H]1OC=C(COC(=O)CC(C)C)C2=C[C@H](OC(=O)CC(C)C)[C@]3(CO3)[C@H]21` the IC50 was 2.6 µM.
Work on `CC(C)CC(=O)OCC1=CO[C@@H](OC(=O)CC(C)(C)O)[C@H]2C1=C[C@H](OC(=O)CC(C)C)[C@]2(O)COC(=O)CC(C)C` yielded an IC50 of 8.9 µM.
Work on `COc1cccc2c1C(=O)c1c(O)c3c(c(O)c1C2=O)C[C@@](O)(C(=O)CO)C[C@@H]3O[C@H]1C[C@H](N)[C@H](O)[C@H](C)O1` [DOXORUBICIN] yielded an IC50 of 1.26 µM.
In the case of `CC(=O)OCC1=CO[C@@H](OC(=O)C=C(C)C)[C@H]2C1=C[C@H](OC(=O)CC(C)C)[C@]21CO1`, the IC50 is reported as 20 µM.
`CC(=O)O[C@H]1C=C2C(COC(=O)CC(C)C)=CO[C@@H](OC(=O)CC(C)C)[C@@H]2[C@@]12CO2` showed an IC50 of 3.1 µM.
In the case of `CC(=O)OCC1=CO[C@@H](OC(=O)CC(C)C)[C@H]2C1=C[C@H](OC(=O)CC(C)C)[C@]21CO1` [VALTRATE], the IC50 is reported as 1.7 µM.
`CC(=O)OCC1=CO[C@@H](OC(=O)CC(C)(C)O)[C@H]2C1=C[C@H](OC(=O)CC(C)C)[C@]2(O)COC(=O)CC(C)C` gave an IC50 of 11.1 µM.
For `CCC(C)CC(=O)O[C@H]1C=C2C(COC(C)=O)=CO[C@@H](OC(=O)C=C(C)C)[C@@H]2[C@@]1(O)COC(=O)CC(C)C` (stereo not given in full), the IC50 was 7.3 µM.
With `CCC(C)CC(=O)O[C@H]1C=C2C(COC(C)=O)=CO[C@@H](OC(=O)C=C(C)C)[C@@H]2[C@@]12CO2` (stereo not given in full) the IC50 was 12.2 µM.
